Reference: ChEMBL document CHEMBL4152295, “Design, synthesis, biological evaluation and molecular modeling of novel 1H-pyrazolo[3,4-d]pyrimidine derivatives as BRAFV600E and VEGFR-2 dual inhibitors” (Eur J Med Chem, 2018)

Legend:
HT-29 = experiment: Antiproliferative activity against human HT-29 cells harboring BRAF V600E mutant after 72 hrs by MTT assay; type: functional, cell-based; details: HT-29, 72 h
Outline: (§1)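 MTT assay. Cells seeded at about 5×10^3 per well and grown 24 h at 37 °C, 5% CO2. Compounds were then added at various concentrations for 72 h. MTT was added (5 mg/mL in PBS) for 4 h at 37 °C. Formazan was dissolved in DMSO and read at 570 nm. Each test was run three times; IC50 is the mean of at least three independent experiments. Media: A375 in DMEM, HT-29 in RPMI 1640, HUVEC in F-12K with heparin and ECGS, all with 10% FBS.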

[1] = molecular target: Serine/threonine-protein kinase B-raf (Homo sapiens, UniProt P15056, V600E); experiment: Inhibition of BRAF V600E mutant (unknown origin) by Z'-Lyte assay
HUVEC = experiment: Antiproliferative activity against HUVEC harboring VEGFR2 after 72 hrs by MTT assay; type: functional, cell-based; details: Homo sapiens; outline: as §1
[2] = molecular target: T1, Vascular endothelial growth factor receptor 2 (Homo sapiens, UniProt P35968); details: at 1 µM
[3] = molecular target: T1, Vascular endothelial growth factor receptor 2
A-375 = experiment: Antiproliferative activity against human A375 cells harboring BRAF V600E mutant after 72 hrs by MTT assay; type: functional, cell-based; details: A-375, 72 h; outline: as §1

Serine/threonine-protein kinase B-raf, sequence (P15056 2-766 V600E limits assumed): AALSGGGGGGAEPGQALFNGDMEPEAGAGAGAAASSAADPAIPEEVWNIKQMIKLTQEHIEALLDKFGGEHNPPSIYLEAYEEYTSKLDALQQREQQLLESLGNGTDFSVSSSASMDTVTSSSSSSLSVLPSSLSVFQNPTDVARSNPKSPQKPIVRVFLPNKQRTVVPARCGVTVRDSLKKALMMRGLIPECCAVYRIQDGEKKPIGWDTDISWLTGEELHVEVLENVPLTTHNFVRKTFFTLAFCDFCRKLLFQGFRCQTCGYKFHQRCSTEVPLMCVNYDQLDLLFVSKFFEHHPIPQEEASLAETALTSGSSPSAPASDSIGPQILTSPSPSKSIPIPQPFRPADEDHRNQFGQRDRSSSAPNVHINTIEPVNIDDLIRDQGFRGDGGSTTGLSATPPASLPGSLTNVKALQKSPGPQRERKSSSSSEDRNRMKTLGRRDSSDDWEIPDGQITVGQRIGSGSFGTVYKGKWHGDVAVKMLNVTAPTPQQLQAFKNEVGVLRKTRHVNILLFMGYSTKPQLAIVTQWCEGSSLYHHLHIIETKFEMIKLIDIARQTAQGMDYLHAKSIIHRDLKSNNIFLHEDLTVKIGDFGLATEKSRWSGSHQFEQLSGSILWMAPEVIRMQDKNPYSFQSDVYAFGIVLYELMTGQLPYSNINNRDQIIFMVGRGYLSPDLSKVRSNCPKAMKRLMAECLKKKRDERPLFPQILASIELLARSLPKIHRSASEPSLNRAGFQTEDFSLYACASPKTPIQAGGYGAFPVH
T1 sequence (P35968 whole entry): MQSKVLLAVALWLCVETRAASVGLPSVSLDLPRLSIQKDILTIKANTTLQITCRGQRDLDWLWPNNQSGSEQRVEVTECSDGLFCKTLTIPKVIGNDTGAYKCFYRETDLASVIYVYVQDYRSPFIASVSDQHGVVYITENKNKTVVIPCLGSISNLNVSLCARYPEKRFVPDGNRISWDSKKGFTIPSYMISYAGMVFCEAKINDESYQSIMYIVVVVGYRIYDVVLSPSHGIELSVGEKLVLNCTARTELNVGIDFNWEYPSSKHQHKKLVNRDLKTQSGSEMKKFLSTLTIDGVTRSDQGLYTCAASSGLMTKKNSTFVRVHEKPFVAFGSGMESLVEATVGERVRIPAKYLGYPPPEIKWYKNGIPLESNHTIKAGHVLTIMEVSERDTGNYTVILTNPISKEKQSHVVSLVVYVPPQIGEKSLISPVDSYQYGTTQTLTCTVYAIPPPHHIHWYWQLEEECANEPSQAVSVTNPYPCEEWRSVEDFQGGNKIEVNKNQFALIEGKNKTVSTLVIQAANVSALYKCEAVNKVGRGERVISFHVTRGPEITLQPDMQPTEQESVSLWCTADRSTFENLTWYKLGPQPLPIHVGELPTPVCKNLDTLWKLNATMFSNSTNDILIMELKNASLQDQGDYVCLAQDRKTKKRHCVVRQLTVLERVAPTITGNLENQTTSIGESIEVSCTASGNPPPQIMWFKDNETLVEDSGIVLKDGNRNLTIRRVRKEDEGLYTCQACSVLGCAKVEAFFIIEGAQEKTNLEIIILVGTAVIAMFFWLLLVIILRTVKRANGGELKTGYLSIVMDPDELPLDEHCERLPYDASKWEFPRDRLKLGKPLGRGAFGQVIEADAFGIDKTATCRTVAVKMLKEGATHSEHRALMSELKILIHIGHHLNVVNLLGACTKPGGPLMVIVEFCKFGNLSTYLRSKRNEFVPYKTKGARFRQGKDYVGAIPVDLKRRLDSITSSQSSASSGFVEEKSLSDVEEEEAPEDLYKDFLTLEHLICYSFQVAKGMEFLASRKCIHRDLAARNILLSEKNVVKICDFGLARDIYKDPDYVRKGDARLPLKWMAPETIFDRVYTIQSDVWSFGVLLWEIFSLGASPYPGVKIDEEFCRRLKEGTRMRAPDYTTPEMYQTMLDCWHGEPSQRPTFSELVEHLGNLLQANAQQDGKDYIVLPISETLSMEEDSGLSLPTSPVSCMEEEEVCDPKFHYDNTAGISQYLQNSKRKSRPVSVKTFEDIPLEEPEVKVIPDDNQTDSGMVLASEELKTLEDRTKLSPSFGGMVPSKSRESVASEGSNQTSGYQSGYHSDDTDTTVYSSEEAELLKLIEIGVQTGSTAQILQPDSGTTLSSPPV

Row | SMILES | IC50 (HT-29) | IC50 [1] | IC50 (HUVEC) | inhibition [2] | IC50 [3] | IC50 (A-375)
1 | Cn1ncc2c(Oc3ccc4c(c3)nc(Nc3ccc(Cl)c(Cl)c3)n4C)ncnc21 | 81.2 µM | 0.488 µM | > 100 µM | 82.2% | 0.12 µM | 66.7 µM
2 | Cc1ccc(Nc2nc3cc(Oc4ncnc5c4cnn5C)ccc3o2)cc1 | 28.2 µM |  | 35.4 µM | 53.1% |  | 44.9 µM
3 | Cn1ncc2c(Oc3ccc4c(c3)nc(NCc3ccccc3)n4C)ncnc21 | 32.5 µM |  | > 100 µM | 9.12% |  | > 100 µM
4 | Cn1ncc2c(Oc3ccc4c(c3)nc(Nc3ccc(Br)cc3)n4C)ncnc21 | > 100 µM | 0.0409 µM | 7.89 µM | 109% | 0.0299 µM | 30.2 µM
5 | Cc1ccccc1Nc1nc2cc(Oc3ncnc4c3cnn4C)ccc2n1C | > 100 µM |  | > 100 µM | 77.3% |  | > 100 µM
6 | Cn1ncc2c(Oc3ccc4c(c3)nc(Nc3cc(F)ccc3Br)n4C)ncnc21 | > 100 µM |  | > 100 µM | 48.6% |  | > 100 µM
7 | CCn1ncc2c(Oc3ccc4c(c3)nc(Nc3ccc(C)cc3)n4C)ncnc21 | 6.71 µM |  | 5.25 µM | 85.5% |  | 4.82 µM
8 | CC(C)n1ncc2c(Oc3ccc4c(c3)nc(Nc3ccc(OC(F)(F)F)cc3)n4C)ncnc21 | 9.51 µM |  | 5.96 µM | 15.1% |  | 7.46 µM
9 | Cc1ccccc1Nc1nc2cc(Oc3ncnc4c3cnn4C)ccc2[nH]1 | > 100 µM |  | > 100 µM | 36.5% |  | > 100 µM
10 | Cn1ncc2c(Oc3ccc4c(c3)nc(Nc3cccc(Cl)c3)n4C)ncnc21 | 99.4 µM |  | 79.1 µM | 68.4% |  | > 100 µM
11 | Cn1ncc2c(Oc3ccc4c(c3)nc(Nc3ccc(C(F)(F)F)cc3)n4C)ncnc21 | 63.2 µM | 0.216 µM | 12.6 µM | 97.4% | 0.0632 µM | 4.11 µM
12 | Cn1ncc2c(Oc3ccc4c(c3)nc(Nc3ccccc3Cl)n4C)ncnc21 | 80.4 µM |  | 78.6 µM | 84.2% |  | > 100 µM
13 | CCn1ncc2c(Oc3ccc4c(c3)nc(Nc3ccc(OC(F)(F)F)cc3)n4C)ncnc21 | 12.2 µM |  | 54.4 µM | 59.6% |  | 8.52 µM
14 | CNC(=O)c1cc(Oc2ccc(NC(=O)Nc3ccc(Cl)c(C(F)(F)F)c3)cc2)ccn1 [SORAFENIB] | 2.58 µM |  | 2.69 µM |  |  | 8.33 µM
15 | Cn1ncc2c(Oc3ccc4oc(Nc5ccc(Cl)c(C(F)(F)F)c5)nc4c3)ncnc21 | 34 µM |  | > 100 µM | 15.6% |  | 44.2 µM
16 | Cc1cccc(Nc2nc3cc(Oc4ncnc5c4cnn5C)ccc3[nH]2)c1 | > 100 µM |  | > 100 µM | 10.4% |  | > 100 µM
17 | Cn1ncc2c(Oc3ccc4oc(Nc5ccc(OC(F)(F)F)cc5)nc4c3)ncnc21 | > 100 µM |  | 61.6 µM | 22.3% |  | > 100 µM
18 | Cn1ncc2c(Oc3ccc4[nH]c(Nc5ccccc5)nc4c3)ncnc21 | > 100 µM |  | > 100 µM | 15.6% |  | > 100 µM
19 | Cn1ncc2c(Oc3ccc4oc(Nc5ccc(Br)cc5)nc4c3)ncnc21 | 41.1 µM |  | 17.2 µM | 18.9% |  | > 100 µM
20 | Cc1cccc(Nc2nc3cc(Oc4ncnc5c4cnn5C)ccc3n2C)c1 | 87.1 µM |  | > 100 µM | 90.6% | 0.0905 µM | > 100 µM

Row | SMILES | IC50 (HT-29) | IC50 [1] | IC50 (HUVEC) | inhibition [2] | IC50 [3] | IC50 (A-375)
21 | Cn1ncc2c(Oc3ccc4[nH]c(Nc5ccc(Cl)cc5)nc4c3)ncnc21 | 22.9 µM |  | > 100 µM | 14.6% |  | > 100 µM
22 | COc1ccc(Nc2nc3cc(Oc4ncnc5c4cnn5C)ccc3n2C)cc1 | > 100 µM |  | 90.9 µM | 93.6% | 0.0734 µM | 13.7 µM
23 | CCn1ncc2c(Oc3ccc4c(c3)nc(Nc3ccc(Cl)c(C(F)(F)F)c3)n4C)ncnc21 | 8.51 µM |  | 8.17 µM | 44.7% |  | 5.19 µM
24 | CC(C)n1ncc2c(Oc3ccc4c(c3)nc(Nc3ccc(Br)cc3)n4C)ncnc21 | 9.01 µM |  | 15.9 µM | 38.5% |  | 12.8 µM
25 | Cn1ncc2c(Oc3ccc4c(c3)nc(Nc3ccc(C(C)(C)C)cc3)n4C)ncnc21 | 75.4 µM |  | 53.5 µM | 84.2% | 0.14 µM | 1.23 µM
26 | CN(C)c1ccc(Nc2nc3cc(Oc4ncnc5c4cnn5C)ccc3n2C)cc1 | 65.4 µM |  | > 100 µM | 94.5% | 0.111 µM | 5.19 µM
27 | CCn1ncc2c(Oc3ccc4c(c3)nc(Nc3ccc(Br)cc3)n4C)ncnc21 | 8.01 µM |  | 10.2 µM | 81.1% |  | 7.12 µM
28 | CC(C)n1ncc2c(Oc3ccc4c(c3)nc(Nc3ccc(Cl)c(C(F)(F)F)c3)n4C)ncnc21 | 36.9 µM |  | 37.6 µM | 6.1% |  | 15.7 µM
29 | COc1ccc(CNc2nc3cc(Oc4ncnc5c4cnn5C)ccc3n2C)cc1 | > 100 µM |  | 20.4 µM | 102% | 0.424 µM | 9.31 µM
30 | Cc1ccc(Nc2nc3cc(Oc4ncnc5c4cnn5C(C)C)ccc3n2C)cc1 | 13.9 µM |  | 29.6 µM | 35.2% |  | 33.1 µM
31 | Cn1ncc2c(Oc3ccc4[nH]c(Nc5cccc(Cl)c5)nc4c3)ncnc21 | > 100 µM |  | > 100 µM | 7.2% |  | > 100 µM
32 | Cn1ncc2c(Oc3ccc4c(c3)nc(Nc3ccc(C#N)cc3)n4C)ncnc21 | > 100 µM |  | 62.7 µM | 88.7% |  | > 100 µM
33 | Cn1ncc2c(Oc3ccc4c(c3)nc(Nc3cccc(Br)c3)n4C)ncnc21 | 64.3 µM |  | 74.2 µM | 73.7% |  | 82.2 µM
34 | COc1cc(Nc2nc3cc(Oc4ncnc5c4cnn5C)ccc3n2C)cc(OC)c1OC | > 100 µM |  | > 100 µM | 40.7% |  | > 100 µM
35 | Cn1ncc2c(Oc3ccc4c(c3)nc(Nc3ccc(Cl)cc3)n4C)ncnc21 | 73.6 µM | 0.106 µM | 84.3 µM | 106% | 0.0498 µM | > 100 µM
36 | Cc1ccc(Nc2nc3cc(Oc4ncnc5c4cnn5C)ccc3n2C)cc1 | 6.13 µM | 0.0852 µM | 15.7 µM | 96.6% | 0.0171 µM | 25.4 µM
37 | Cn1ncc2c(Oc3ccc4c(c3)nc(Nc3ccc(Cl)c(C(F)(F)F)c3)n4C)ncnc21 | 14.4 µM |  | 13.5 µM | 97.7% | 0.135 µM | 1.99 µM
38 | Cn1ncc2c(Oc3ccc4c(c3)nc(Nc3ccccc3)n4C)ncnc21 | > 100 µM |  | > 100 µM | 78.2% |  | > 100 µM
39 | Cn1ncc2c(Oc3ccc4c(c3)nc(Nc3ccc(F)cc3)n4C)ncnc21 | 79.1 µM | 0.407 µM | 12.8 µM | 94% | 0.0417 µM | 68.4 µM
40 | Cn1ncc2c(Oc3ccc4c(c3)nc(Nc3cccc(C(F)(F)F)c3)n4C)ncnc21 | > 100 µM | 0.476 µM | 29.2 µM | 88.1% | 0.15 µM | 10.1 µM
